The target of assay [1] is T1, Dual specificity protein phosphatase 1 (Mus musculus, UniProt P28563).
T1 sequence (P28563 whole entry): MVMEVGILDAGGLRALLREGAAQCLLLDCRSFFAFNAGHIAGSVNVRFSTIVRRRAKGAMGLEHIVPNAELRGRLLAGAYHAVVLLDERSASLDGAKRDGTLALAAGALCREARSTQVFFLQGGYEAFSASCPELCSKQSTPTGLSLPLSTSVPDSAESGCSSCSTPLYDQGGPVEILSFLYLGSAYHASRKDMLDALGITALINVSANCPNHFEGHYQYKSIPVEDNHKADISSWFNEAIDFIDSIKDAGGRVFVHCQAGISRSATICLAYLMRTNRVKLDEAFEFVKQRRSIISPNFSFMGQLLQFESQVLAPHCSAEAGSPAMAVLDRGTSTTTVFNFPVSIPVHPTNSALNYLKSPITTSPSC
Kind of assay: Inhibition of histidine-tagged mouse MKP1 catalytic domain expressed in […].

Assay [2] relates to A2780. Kind of assay: Antiproliferative activity against human A2780 cells after 2 days by alamar-blue assay. Format: functional, cell-based. As to conditions: A2780, 48 h. In general terms: Resazurin is reduced to fluorescent resorufin, in cell work by metabolically active cells.
For assay [3], the target named is T2, Dual specificity protein phosphatase 6 (Rattus norvegicus, UniProt Q64346).
T2 sequence (Q64346 whole entry): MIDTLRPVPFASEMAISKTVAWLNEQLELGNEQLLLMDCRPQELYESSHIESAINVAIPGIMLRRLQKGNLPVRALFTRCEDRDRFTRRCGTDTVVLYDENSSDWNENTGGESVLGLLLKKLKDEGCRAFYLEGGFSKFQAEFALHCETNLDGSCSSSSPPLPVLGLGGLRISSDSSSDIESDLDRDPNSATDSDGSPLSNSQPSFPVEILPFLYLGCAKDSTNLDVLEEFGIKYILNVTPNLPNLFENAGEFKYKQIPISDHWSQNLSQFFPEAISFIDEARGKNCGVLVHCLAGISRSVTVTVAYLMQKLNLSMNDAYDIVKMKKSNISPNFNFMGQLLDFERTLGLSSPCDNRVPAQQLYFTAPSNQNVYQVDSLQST
Kind of assay: Inhibition of histidine-tagged rat recombinant MKP3 catalytic domain expressed in Escherichia coli BL21(DE3). Summed up:
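Recombinant MKP-3 was expressed from a bacterial plasmid. Phosphatase activity was read from O-methyl fluorescein phosphate hydrolysis in a 25 μL final mixture, incubated 20 or 60 min at ambient temperature. Product fluorescence was read at excitation 485 nm and emission 530 nm. IC50 came from at least six inhibitor concentrations.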

Assay [4] addresses T3, M-phase inducer phosphatase 2 (Homo sapiens, UniProt P30305).
T3 sequence (P30305 whole entry): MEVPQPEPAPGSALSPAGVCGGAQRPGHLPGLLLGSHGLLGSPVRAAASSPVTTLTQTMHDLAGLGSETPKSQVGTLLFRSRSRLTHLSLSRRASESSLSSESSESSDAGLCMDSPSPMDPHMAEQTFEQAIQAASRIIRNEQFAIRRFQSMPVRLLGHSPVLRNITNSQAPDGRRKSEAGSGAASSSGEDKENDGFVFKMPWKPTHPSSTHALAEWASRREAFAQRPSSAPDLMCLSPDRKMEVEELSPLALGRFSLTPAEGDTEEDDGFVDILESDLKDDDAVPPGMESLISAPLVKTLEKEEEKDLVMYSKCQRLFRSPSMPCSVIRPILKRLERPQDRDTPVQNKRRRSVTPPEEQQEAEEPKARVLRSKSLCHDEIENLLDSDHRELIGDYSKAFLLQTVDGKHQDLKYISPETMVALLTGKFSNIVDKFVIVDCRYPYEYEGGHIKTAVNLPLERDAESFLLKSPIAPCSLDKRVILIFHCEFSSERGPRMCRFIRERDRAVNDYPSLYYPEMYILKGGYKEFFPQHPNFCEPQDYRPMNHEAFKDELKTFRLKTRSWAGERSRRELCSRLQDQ
Kind of assay: Inhibition of histidine-tagged human recombinant Cdc25B catalytic domain expressed in Escherichia coli.

The subject of assay [5] is A2780. Description: Antiproliferative activity against human A2780 cells assessed as growth inhibition after 2 days by microscopic analysis. Format: functional, cell-based.
Assay [6] deals with T3, M-phase inducer phosphatase 2. Description: Inhibition of histidine-tagged full length human Cdc25B expressed in Escherichia coli. Put shortly:
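His6-tagged full-length enzyme purified from E. coli on Ni-NTA resin. Substrate is O-methyl fluorescein phosphate. Buffer is 30 mM Tris pH 8.5, 75 mM NaCl, 1 mM EDTA, 0.033% BSA and 1 mM DTT (final). Incubation runs 20 or 60 min at ambient temperature. Fluorescence is read at ex 485 / em 530 nm. IC50 comes from at least six concentrations.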

Activity calls are given as the source filed them. The rule behind the calls is not given here.

A word on the IC50: it is the point on the concentration scale where inhibition reaches its midpoint. As to `O=C1C=CC(=O)c2c(O)cccc21` [JUGLONE], the IC50 in assay [1] is 13 µM; in the assay on A2780 [2], 1.4 µM; in assay [3], 12.4 µM; in assay [4] it was 1.98 µM.
Regarding `O=C1C2=C(C(=O)c3ccccc31)S(=O)(=O)CCN2`, the half-maximal inhibitory concentration (IC50) came to 17.8 µM in assay [1], 4.3 µM with A2780 [2], 42.6 µM in assay [3] and 0.94 µM in assay [4].
On to `O=C1c2cc3c(cc2C(=O)C2OC12)CCCC3` (stereo not given), for which the concentration for half-maximal inhibition (IC50) in assay [1] was greater than 50 µM; in assay [3], 49.9 µM; in assay [4], 22.3 µM.
With `O=C1C=CC(=O)C=C1` [BENZOQUINONE], the concentration for half-maximal inhibition (IC50) in assay [1] is greater than 50 µM; in the assay on A2780 [2], 7.8 µM; in assay [3], greater than 50 µM; in assay [4] it was greater than 50 µM.
`CC1=C(NCCO)C(=O)c2ccccc2C1=O`: the IC50 in assay [1], in assay [3] and in assay [4] was greater than 50 µM throughout. In the assay with A2780 [5], the result was Active.
As to `O=C1C=CC(=O)c2ccccc21` [NAPHTHOQUINONE], the IC50 in assay [1] was determined as 8.45 µM; in the assay with A2780 [2], 2.3 µM; in assay [3] it was 19.8 µM; in assay [4] it was 2.76 µM.
Consider `O=C1C2=C(C(=O)c3cc4c(cc31)CCCC4)S(=O)(=O)CCN2`, for which the IC50 is 38.7 µM in assay [1], greater than 50 µM in assay [3] and 2.3 µM in assay [4].
Consider `O=C1c2ccccc2C(=O)c2ccccc21` [ANTHRAQUINONE], for which the IC50 was greater than 50 µM in assay [1], greater than 50 µM in assay [3] and 9.51 µM in assay [4].
As for `O=C1C2=C(C(=O)c3c(O)cccc31)S(=O)(=O)CCN2`, the IC50 in assay [1] is 33.8 µM; in the assay with A2780 [2], 2.1 µM; in assay [3], greater than 50 µM; in assay [4], 0.88 µM.
Take `CC1=CC(=O)c2ccccc2C1=O` [MENADIONE]: the half-inhibitory concentration (IC50) in assay [1] amounted to 24 µM; in the assay with A2780 [2], 2.6 µM; in assay [3] it was 20.5 µM; in assay [4], 3.38 µM.
In the case of `CCOC1=CC(=O)C(=O)c2ccccc21`, the IC50 in assay [1] was 0.82 µM; in the assay on A2780 [2] it was 0.37 µM; in assay [3] it was 1.35 µM; in assay [4], 0.27 µM.
Take `O=C1C=CC(=O)c2c(O)ccc(O)c21` [NAPHTHAZALIN]: the IC50 came out at 9.37 µM in assay [1], 6.9 µM in assay [3] and 1 µM in assay [4].
For `C[C@@]12CCCc3coc(c31)C(=O)c1cc3c(cc12)C(=O)C1=C(NCCS1(=O)=O)C3=O` [ADOCIAQUINONE B], the IC50 was 1.1 µM in assay [1], 0.08 µM in assay [6], 1.53 µM in assay [3] and 0.11 µM in assay [4].
Consider `O=C1C=CC(=O)c2cc3c(cc21)CCCC3`, for which the 50% inhibitory concentration (IC50) was 21.8 µM in assay [1], greater than 50 µM in assay [3] and 9.53 µM in assay [4].
In the case of `O=C1C=C(NCCO)C(=O)c2ccccc21`, the IC50 in assay [1] was greater than 50 µM; with A2780 [2], 64 µM; in assay [3], greater than 50 µM; in assay [4], greater than 50 µM.

These data come from ChEMBL document CHEMBL1153892 (Bioorg Med Chem, 2009).
